ChEMBL document CHEMBL1147665, “Design, synthesis, and biological evaluation of 4-alkyliden-beta lactams: new products with promising antibiotic activity against resistant bacteria” (J Med Chem, 2006)
≈ marks a conversion by molar mass, not a printed value.

Columns and labels:
Haemophilus influenzae = assay: Antibacterial activity against Haemophilus influenzae; format: functional
Outline: (§1)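 Broth microdilution MIC per CLSI guidelines in Mueller-Hinton broth: serial 2-fold dilutions, inoculum 5 × 10⁵ CFU/mL in equal volume, 35 °C for 16-20 h. MIC = lowest concentration with no visible turbidity. Recent clinical isolates (43 total, Gram-positive and Gram-negative); values given as MIC ranges, MIC₅₀ and MIC₉₀ per species.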

[1] = tested on: Staphylococcus epidermidis; assay: Antibacterial activity against Staphylococcus epidermidis; format: functional; outline: as §1
Staphylococcus aureus [2] = assay: Antibacterial activity against methicillin-susceptible Staphylococcus aureus; format: functional; outline: as §1
Streptococcus pyogenes = assay: Antibacterial activity against Streptococcus pyogenes; format: functional; outline: as §1
[3] = Viability of human TPC1 cell line at 128 uM after 3 hrs; format: cell-based; conditions: TPC1 cells, read-out: Activity
Outline: (§2)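 Human TPC1 cells seeded at 40 000/well in supplemented DMEM, grown overnight at 37 °C, 5% CO₂. Fresh medium with compound (0-128 µM, 2-fold steps), six parallel wells per concentration and controls, exposed 3, 6 or 21 h. MTT (5 mg/mL stock diluted 1:15 in medium) for 3 h, acidified 2-propanol solubilization, OD 600 nm; viability relative to control.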

[4] = Viability of human TPC1 cell line at 8 uM after 21 hrs; format: cell-based; conditions: TPC1 cells, read-out: Activity; outline: as §2
Streptococcus pneumoniae = assay: Antibacterial activity against Streptococcus pneumoniae; format: functional; outline: as §1
Staphylococcus aureus [5] = assay: Antibacterial activity against methicillin-resistant Staphylococcus aureus; format: functional
Outline: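 Clinical isolates (3 MRSA in a 43-strain panel). Broth microdilution per CLSI, serial 2-fold dilutions in Mueller-Hinton broth, inoculum 5 × 10⁵ CFU/mL, 35 °C for 16-20 h. MIC = lowest concentration with no visible turbidity; reported as MIC range, MIC₅₀ and MIC₉₀ across isolates.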

[6] = Viability of human TPC1 cell line at 128 uM after 21 hrs; format: cell-based; conditions: TPC1 cells, read-out: Activity; outline: as §2
Enterococcus = assay: Antibacterial activity against Enterococcus spp; format: functional; outline: as §1
[7] = Viability of human TPC1 cell line at 32 uM after 21 hrs; format: cell-based; conditions: TPC1 cells, read-out: Activity; outline: as §2

SMILES: O=C(/C=C1\NC(=O)[C@@H]1Cl)OCc1ccccc1
- MIC50 (Haemophilus influenzae): 1 µg/mL (≈ 3.97 µM)
- MIC90 (Haemophilus influenzae): 2 µg/mL (≈ 7.95 µM)
- MIC50 [1]: 8 µg/mL (≈ 31.8 µM)
- MIC90 [1]: 32 µg/mL (≈ 127 µM)
- MIC50 (Staphylococcus aureus [2]): 8 µg/mL (≈ 31.8 µM)
- MIC90 (Staphylococcus aureus [2]): 16 µg/mL (≈ 63.6 µM)
- MIC50 (Streptococcus pyogenes): 32 µg/mL (≈ 127 µM)
- MIC90 (Streptococcus pyogenes): 128 µg/mL (≈ 509 µM)
- viability at 3 h, 128 µM [3]: 48%
- viability at 21 h, 8 µM [4]: 81%
- MIC50 (Streptococcus pneumoniae): 128 µg/mL (≈ 509 µM)
- MIC90 (Streptococcus pneumoniae): 128 µg/mL (≈ 509 µM)
- MIC50 (Staphylococcus aureus [5]): 16 µg/mL (≈ 63.6 µM)
- MIC90 (Staphylococcus aureus [5]): 32 µg/mL (≈ 127 µM)
- viability at 21 h, 128 µM [6]: 23%
- MIC50 (Enterococcus): 16 µg/mL (≈ 63.6 µM)
- MIC90 (Enterococcus): 16 µg/mL (≈ 63.6 µM)

SMILES: COc1cc(C(=O)O[C@H](C)[C@H]2C(=O)N/C2=C\C(=O)OCc2ccccc2)cc(OC)c1O
- MIC50 (Haemophilus influenzae): 64 µg/mL (≈ 145 µM)
- MIC90 (Haemophilus influenzae): 128 µg/mL (≈ 290 µM)
- MIC50 [1]: 2 µg/mL (≈ 4.53 µM)
- MIC90 [1]: 64 µg/mL (≈ 145 µM)
- MIC50 (Staphylococcus aureus [2]): 16 µg/mL (≈ 36.2 µM)
- MIC90 (Staphylococcus aureus [2]): 128 µg/mL (≈ 290 µM)
- MIC50 (Streptococcus pyogenes): 128 µg/mL (≈ 290 µM)
- MIC90 (Streptococcus pyogenes): 128 µg/mL (≈ 290 µM)
- MIC50 (Streptococcus pneumoniae): 128 µg/mL (≈ 290 µM)
- MIC90 (Streptococcus pneumoniae): 128 µg/mL (≈ 290 µM)
- viability at 21 h, 32 µM [7]: 81%
- MIC50 (Staphylococcus aureus [5]): 32 µg/mL (≈ 72.5 µM)
- MIC90 (Staphylococcus aureus [5]): 64 µg/mL (≈ 145 µM)
- viability at 21 h, 128 µM [6]: 64%
- MIC50 (Enterococcus): 128 µg/mL (≈ 290 µM)
- MIC90 (Enterococcus): > 128 µg/mL

SMILES: CO/N=C(\C(=O)N[C@@H]1C(=O)N2C(C(=O)O)=C(CSc3nc(=O)c(O)nn3C)CS[C@H]12)c1csc(N)n1 [CEFTRIAXONE]
- MIC50 (Haemophilus influenzae): < 0.06 µg/mL
- MIC90 (Haemophilus influenzae): 0.12 µg/mL (≈ 0.216 µM)
- MIC50 [1]: 8 µg/mL (≈ 14.4 µM)
- MIC90 [1]: 32 µg/mL (≈ 57.7 µM)
- MIC50 (Staphylococcus aureus [2]): 2 µg/mL (≈ 3.61 µM)
- MIC90 (Staphylococcus aureus [2]): 2 µg/mL (≈ 3.61 µM)
- MIC50 (Streptococcus pyogenes): < 0.06 µg/mL
- MIC90 (Streptococcus pyogenes): < 0.06 µg/mL
- MIC50 (Streptococcus pneumoniae): 0.12 µg/mL (≈ 0.216 µM)
- MIC90 (Streptococcus pneumoniae): 2 µg/mL (≈ 3.61 µM)
- MIC50 (Staphylococcus aureus [5]): > 128 µg/mL
- MIC90 (Staphylococcus aureus [5]): > 128 µg/mL
- MIC50 (Enterococcus): > 128 µg/mL
- MIC90 (Enterococcus): > 128 µg/mL

SMILES: C[C@@H](O)[C@H]1C(=O)N2C(C(=O)O)=C(SCCNC=N)C[C@H]12 [IMIPENEM ANHYDROUS]
- MIC50 (Haemophilus influenzae): < 0.06 µg/mL
- MIC90 (Haemophilus influenzae): 0.12 µg/mL (≈ 0.401 µM)
- MIC50 [1]: < 0.06 µg/mL
- MIC90 [1]: 1 µg/mL (≈ 3.34 µM)
- MIC50 (Staphylococcus aureus [2]): < 0.06 µg/mL
- MIC90 (Staphylococcus aureus [2]): < 0.06 µg/mL
- MIC50 (Streptococcus pyogenes): < 0.06 µg/mL
- MIC90 (Streptococcus pyogenes): < 0.06 µg/mL
- MIC50 (Streptococcus pneumoniae): 0.12 µg/mL (≈ 0.401 µM)
- MIC90 (Streptococcus pneumoniae): 1 µg/mL (≈ 3.34 µM)
- MIC50 (Staphylococcus aureus [5]): 64 µg/mL (≈ 214 µM)
- MIC90 (Staphylococcus aureus [5]): 128 µg/mL (≈ 428 µM)
- MIC50 (Enterococcus): 0.5 µg/mL (≈ 1.67 µM)
- MIC90 (Enterococcus): > 128 µg/mL

SMILES: C[C@@H](O)[C@H]1C(=O)N2C(C(=O)O)=C(S[C@@H]3CN[C@H](C(=O)N(C)C)C3)[C@H](C)[C@H]12 [MEROPENEM]
- MIC50 (Haemophilus influenzae): < 0.06 µg/mL
- MIC90 (Haemophilus influenzae): < 0.06 µg/mL
- MIC50 [1]: < 0.12 µg/mL
- MIC90 [1]: 64 µg/mL (≈ 167 µM)
- MIC50 (Staphylococcus aureus [2]): < 0.06 µg/mL
- MIC90 (Staphylococcus aureus [2]): < 0.06 µg/mL
- MIC50 (Streptococcus pyogenes): < 0.06 µg/mL
- MIC90 (Streptococcus pyogenes): < 0.06 µg/mL
- MIC50 (Streptococcus pneumoniae): < 0.06 µg/mL
- MIC90 (Streptococcus pneumoniae): 2 µg/mL (≈ 5.22 µM)
- MIC50 (Staphylococcus aureus [5]): 32 µg/mL (≈ 83.4 µM)
- MIC90 (Staphylococcus aureus [5]): 32 µg/mL (≈ 83.4 µM)
- MIC50 (Enterococcus): 2 µg/mL (≈ 5.22 µM)
- MIC90 (Enterococcus): > 128 µg/mL
